According to the RNAGym collection of RNA variant scans (doi:10.1126/science.aae0568):
Variants at the floor of the assay were thinned out.

B1: tRNA (parent)
chain: GUUCCGUUGGCGUAAUGGUAACGCGUCUCCCUCCUAAGGAGAAGACUGCGGGUUCGAGUCCCGUACGGAACG

Variants of: B1
Assay: yeast fitness relative to wild type (ratio to wild type); higher = fitter; tRNA-Arg(CCU), competitive growth, 37 C, YPD
How it was run: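 The tRNA-Arg(CCU) gene variants were made by chemical synthesis with a 3% per-site mutation rate at 69 sites and inserted at the native genomic locus of Saccharomyces cerevisiae. After pooling, the strains were competed in YPD at 37°C for 24 hours in six parallel replicates. Gene amplicons from the start population and each end population were read by 100-nucleotide paired-end sequencing, and Darwinian fitness relative to wild type was taken from genotype frequency changes. Genotypes needed ≥ 100 starting reads, and estimates < 0.5 were set to 0.5.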

Variant | yeast fitness
GUUCCGUUGGCGCAAUGGUAACGCGUCUCCCUCCUAAGGAGAAGACUCCGGGUUCGAGUCCCGUACGGAACG [U13C G48C] | 0.906
GUUCCGUUGGCGCAAUGGUAACGCGUCUCCCUCCUAAGGAGAAGACUCCGGGUUCGCGUCCCGUACGGAACG [U13C G48C A57C] | ≤ 0.5
GUUCCGUUGGCGCAAUGGUAACGCGUCUCCCUCCUAAGGAGAAGACUCCGGGUUCGGGUCCCGUACGGAACG [U13C G48C A57G] | ≤ 0.5
GUUCCGUUGGCGCAAUGGUAACGCGUCUCCCUCCUAAGGAGAAGACUCCAGGUUCGAGUCCCGUACGGAACG [U13C G48C G50A] | ≤ 0.5
GUUCCGUUGGCGCAAUGGUAACGCGUCUCCCUCCUAAGGAGAAGACUGCAGGUUCGAGUCCCGUACGGAACG [U13C G50A] | 0.874
GUUCCGUUGGCGCAAUGGUAACGCGUCUCCCUCCUAAGGAGAAGACUGCCGGUUCGAGUCCCGUAUGGAACG [U13C G50C C66U] | ≤ 0.5
GUUCCGUUGGCGCAAUGGUAACGCGUCUCCCUCCUAAGGAGAAGACUGCGCGUCCGAGUCCCGUACGGAACG [U13C G51C U54C] | ≤ 0.5
GUUCCGUUGGCGCAAUGGUAACGCGUCUCCCUCCUAAGGAGAAGACUGCGGAUUCGAGUCCCGUACGGAACG [U13C G52A] | 0.735
GUUCCGUUGGCGCAAUGGUAACGCGUCUCCCUCCUAAGGAGAAGACUGCGGGUUCAAGUCCCGUACGGAACG [U13C G56A] | 1.04
GUUCCGUUGGCGCAAUGGUAACGCGUCUCCCUCCUAAGGAGAAGACUGCGGGUUCAAGUCCCGUAUGGAACG [U13C G56A C66U] | 0.696
GUUCCGUUGGCGCAAUGGUAACGCGUCUCCCUCCUAAGGAGAAGACUGCGGGUUCCAGUCCCGUACGGAACG [U13C G56C] | 0.549
GUUCCGUUGGCGCAAUGGUAACGCGUCUCCCUCCUAAGGAGAAGACUGCGGGUUCGAAUCCCGUACGGACCG [U13C G58A A70C] | 0.817
GUUCCGUUGGCGCAAUGGUAACGCGUCUCCCUCCUAAGGAGAAGACUGCGGGUUCGAGUCCCAUACGGAACG [U13C G63A] | 0.937
GUUCCGUUGGCGCAAUGGUAACGCGUCUCCCUCCUAAGGAGAAGACUGCGGGUUCGAGUCCCGUACGAAACG [U13C G68A] | 0.785
GUUCCGUUGGCGCAAACGUAACGCGUCUCCCUCUUAAGGAGAAGACUGCGGGUUCGAGUCCCGUACGGAACG [U13C U16A G17C C34U] | ≤ 0.5
GUUCCGUUGGCGCAACGGUAACGCGACUCCCUCCUAAGGAGAAGACUGCGGGUUCGAGUCCCGUACGGAACG [U13C U16C U26A] | 0.637
GUUCCGUUGGCGCAAGGGUAACGCGUCUCCCUCCUAAGGAGAAGACUGCGGGUUCGAGUCCCGUGCGGAACG [U13C U16G A65G] | 0.572
GUUCCGUUGGCGCAAGGGUAACGCGUCUCCCUCCUAAGGAGAAGACUGCGGGUUCGAGUCCCGUACGGAUCG [U13C U16G A70U] | 0.595
GUUCCGUUGGCGCAAGGGUAACGCGUGUCCCUCCUAAGGAGAAGACUGAGGGUUCGAGUACCGUACGGAACG [U13C U16G C27G C49A C60A] | ≤ 0.5

Variant | yeast fitness
GUUCCGUUGGCGCAAGGGUAACGCCUCUCCCUCCUAAGGAGAAGACUGCGGGUUCGAGUCCCGUACGGAACG [U13C U16G G25C] | ≤ 0.5
GUUCCGUUGGCGCAAUGGAAUCGAGUCUCCCUCCUAAGGAGAAGACUGCGGGUCCGAGCCCCGUACGGGACG [U13C U19A A21U C24A U54C U59C A69G] | ≤ 0.5
GUUCCGUUGGCGCAAUGGAAACGCGUCUCCCUCCUAAGGAGAAGACUGCGCGUUUGAGUCCCGGACGGAACG [U13C U19A G51C C55U U64G] | 0.633
GUUCCGUUGGCGCAAUGGCAACGCGUCUCCCUCCUUAGGAGGAGACUGCGGAUUCGAGUACAGUACGGAACG [U13C U19C A36U A42G G52A C60A C62A] | ≤ 0.5
GUUCCGUUGGCGCAAUGGGGACGCGUCUCCUUCCUAAGGAGAAAACUGCGGGUUCGAGUCCCGUACGGAACG [U13C U19G A20G C31U G44A] | ≤ 0.5
GUUCCGUUGGCGCAAUGGUAACGCGAUUCCCUCCUAAGGAGAAGACUGCGGGUUCGAGUCCCGUACGGAACG [U13C U26A C27U] | 0.593
GUUCCGUUGGCGCAAUGGUAACGCGCCUCCCUCCUAAGGAGAAGACUGCGGGUUCGAGUCCCGUACGGAACG [U13C U26C] | 0.809
GUUCCGUUGGCGCAAUGGUAACGCGCCUCCCUCCUAAGGAGAAGACUGCGGGUUCGAGUCCCGUCCGGAACG [U13C U26C A65C] | 0.661
GUUCCGUUGGCGCAAUGGUAACGCGGUUCCCUCCUAAGGAGAAGACUGUGGGUUCGAGUCCCGUAUGGAACG [U13C U26G C27U C49U C66U] | 0.801
GUUCCGUUGGCGCAAUGGUAACGCGUCCCCCUCCUAAGGAGAAGACUGCGGGUUCGAGUCCCGUACGGAACG [U13C U28C] | 0.838
GUUCCGUUGGCGCAAUGGUAACGCGUCCCCCUCCUAAGGAGAAGACUACGGGUUCGAGUCGCGUACGGCACG [U13C U28C G48A C61G A69C] | ≤ 0.5
GUUCCGUUGGCGCAAUGGUAACGCGUCCCCCUCCUAAGGAGAAGACCGCGGGUUAGAGUCCCGUACGGAACG [U13C U28C U47C C55A] | 0.545
GUUCCGUUGGCGCAAUGGUAACGCGUCUCCCCCCUAAGGAGAAGACUGCGGGUUCGAGUCCCGUACGGAACG [U13C U32C] | 0.88
GUUCCGUUGGCGCAAUGGUAACGCGUCUCCCGCCUAAGCAGAAGACUGCGGCUUCGAGUCCCGUACGGAACG [U13C U32G G39C G52C] | ≤ 0.5
GUUCCGUUGGCGCAAUGGUAACGCGUCUCCCUCCUAAGGAGAAGACAGCGGGUUCGAGUCCUGUACGGAACG [U13C U47A C62U] | 0.596
GUUCCGUUGGCGCAAUGGUAACGCGUCUCCCUCCUAAGGAGAAGACAGCGGGUUCGAGUCCCGUACGAAACG [U13C U47A G68A] | ≤ 0.5
GUUCCGUUGGCGCAAUGGUAACGCGUCUCCCUCCUAAGGAGAAGACCGCGGGUUCGAGUCCCGUGCGGAACG [U13C U47C A65G] | 0.766
GUUCCGUUGGCGCAAUGGUAACGCGUCUCCCUCCUAAGGAGAAGACCGCGGGUUCGAGUCCGGUACGGAACG [U13C U47C C62G] | ≤ 0.5
GUUCCGUUGGCGCAAUGGUAACGCGUCUCCCUCCUAAGGAGAAGACCGCGGGUUCCAGUCCCGUACGGAACG [U13C U47C G56C] | 0.544
